Data set [1] concerns MT2. As to the kind of experiment: Cytotoxicity against human MT2 cells assessed as concentration required to 5% inhibition of cell growth relative to control. It is filed as cell-based. The gist of the method:
(§1)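 MT-2 cells were grown in RPMI-1640 without antibiotics and exposed to compound. CT50 and CT5 are the concentrations inhibiting cellular replication by 50% and 5% relative to untreated control; CT5 corresponds to 95% viable cells. Values are the mean of triplicate assays with SD.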

Data set [2] can be described thus: Inhibition of HIV NL4-3 recombinant histidine-tagged integrase 3'-end processing activity expressed in Escherichia coli BL21 (DE3). Details: species or system Human immunodeficiency virus. In outline:
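N-terminal 6-His-tagged HIV-1 NL4-3 IN expressed in E. coli BL21 DE3 pLysS, Ni2+ affinity purified (>95%), stored at -80 °C. The 32P-labeled blunt-end V1/V2 duplex mimicking the viral LTR was incubated with IN and increasing compound concentrations at 37 °C for 1 h, in triplicate. Products were resolved by denaturing PAGE and quantified by phosphorimager. 3'-processing was read as the 21mer to 19mer conversion.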

The subject of data set [3] is Human immunodeficiency virus. Nature of the data set: Antiviral activity against HIV LAI infected in human MT2 cells assessed as protection against virus-induced cytopathic effect. The class given is functional, organism-based. As to conditions: Human immunodeficiency virus 1, LAI. The gist of the method: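 MT-2 cells were cultured in RPMI-1640 without antibiotics and infected with HIV LAI. EC50 is the concentration protecting 50% of cells from virus-induced cytopathic effect. Values are the mean of triplicate assays with SD.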

Data set [4] can be described thus: Inhibition of HIV NL4-3 recombinant histidine-tagged integrase strand transfer activity expressed in Escherichia coli BL21 (DE3). Also on record: species or system Human immunodeficiency virus.
Data set [5] can be described thus: Cytotoxicity against human MT2 cells assessed as concentration required to 50% inhibition of cell growth relative to control. The class given is cell-based. The following applies: read-out: Activity. The gist of the method: as §1
Data set [6] is described as follows: Therapeutic index, ratio of CT50 for human MT2 cells to EC50 for HIV LAI. The class given is cell-based. The following applies: read-out: TI.

In the case of `O=C(/C=C(\O)C(=O)O)/C=C/c1ccc(O)c(O)c1`, the Activity in data set [1] came to 32 µM. Moreover, the IC50 in data set [2] was found to be 1100 nM; in data set [4] it was 810 nM. The EC50 in data set [3] was above 36000 nM. The CC50 in data set [5] stood at 80000 nM.
As for `NC(=O)[C@H](OC(=O)/C=C/c1ccc(O)c(O)c1)[C@@H](OC(=O)/C=C/c1ccc(O)c(O)c1)c1nnn[nH]1`, in data set [1], the Activity came out at 5.7 µM. Further, the IC50 in data set [2] was found to be 210 nM; in data set [4], 270 nM. In data set [3], the 50% effective concentration (EC50) came to 420 nM. Besides, in data set [6], the selectivity ratio is above 350. Also, in data set [5], the CC50 worked out at 31900 nM.
Consider `O=C(/C=C/c1ccc(O)c(O)c1)Nc1cc(NC(=O)/C=C/c2ccc(O)c(O)c2)cc(C(=O)/C=C(\O)C(=O)O)c1`, for which the Activity in data set [1] was above 50.7 µM. Also, the IC50 in data set [2] came out at 120 nM; in data set [4], 130 nM. Further, the EC50 in data set [3] was above 51000 nM. Further, the CC50 in data set [5] was above 50700 nM.
Regarding `O=C(/C=C/c1cc(O)c(O)c(O)c1)OC(c1nnn[nH]1)C(OC(=O)/C=C/c1cc(O)c(O)c(O)c1)c1nnn[nH]1` (single isomer, unassigned), in data set [1], the Activity turned out to be 11.3 µM. For the same compound, the IC50 in data set [2] is 390 nM; in data set [4] it was 210 nM. Moreover, in data set [3], the EC50 came to 60 nM. Also, in data set [6], the selectivity ratio is above 350. Besides, in data set [5], the CC50 was 48900 nM.
`O=C(O)/C(O)=C/C(=O)c1ccc(O)c(O)c1`: in data set [1], the Activity stood at 67 µM. Besides, the IC50 in data set [2] is 470 nM; in data set [4], 1130 nM. Moreover, in data set [3], the concentration for a half-maximal effect (EC50) was above 67000 nM. Also, in data set [5], the CC50 was 178000 nM.
On to `O=C(O)C(=O)CC(=O)c1cccn1Cc1ccc(F)cc1`, for which the Activity in data set [1] was above 69.3 µM. The IC50 stood at 13000 nM in data set [2] and 140 nM in data set [4]. For the same compound, the EC50 in data set [3] amounted to 400 nM. Besides, in data set [5], the CC50 was above 69300 nM.
As to `COC(=O)/C(O)=C/C(=O)c1ccc(NC(=O)/C=C/c2ccc(O)c(O)c2)cc1`, in data set [1], the Activity came out at 12.4 µM. Further, the IC50 in data set [2] was determined as 1820 nM; in data set [4], 1380 nM. Also, the concentration for a half-maximal effect (EC50) in data set [3] was above 54000 nM. In data set [5], the CC50 is 39500 nM.
Take `O=C(/C=C/c1ccc(O)c(O)c1)Nc1cccc(C(=O)/C=C(\O)C(=O)O)c1`: the Activity in data set [1] amounted to 20.4 µM. The 50% inhibitory concentration (IC50) in data set [2] was 110 nM; in data set [4], 360 nM. Moreover, the concentration for a half-maximal effect (EC50) in data set [3] was above 34000 nM. The CC50 in data set [5] came to 52800 nM.
For `O=C(/C=C/c1ccc(O)c(O)c1)OCC(OC(=O)/C=C/c1ccc(O)c(O)c1)c1nnn[nH]1` (racemic), the Activity in data set [1] is above 42.5 µM. The IC50 was determined as 140 nM in data set [2] and 120 nM in data set [4]. Further, in data set [3], the concentration for a half-maximal effect (EC50) came out at 850 nM. Further, in data set [5], the CC50 is above 42500 nM.
For `COC(=O)/C(O)=C/C(=O)c1ccc(O)c(O)c1`, in that order: 36 µM, 2810 nM, 1890 nM, above 36000 nM and 182000 nM.
For `O=C(/C=C/c1ccc(O)c(O)c1)Nc1ccccc1C(=O)/C=C(\O)C(=O)O`, in that order: 23.3 µM, 2280 nM, 2550 nM, above 37500 nM and 53000 nM.
For `O=C(O[C@@H](C(=O)O)[C@@H](O)C(=O)O)c1cccn1Cc1ccc(F)cc1`, in that order: 60.8 µM, 277000 nM, 47300 nM, above 170000 nM and 792000 nM.
On to `O=C(/C=C/c1ccc(O)c(O)c1)O[C@@H](c1nnn[nH]1)[C@@H](OC(=O)/C=C/c1ccc(O)c(O)c1)c1nnn[nH]1`, for which the Activity in data set [1] amounted to 28.4 µM. Further, the IC50 in data set [2] was 340 nM; in data set [4], 440 nM. In data set [3], the EC50 is 330 nM. Moreover, in data set [6], the selectivity ratio is above 350. Further, the CC50 in data set [5] is 422000 nM.
With `COC(=O)/C(O)=C/C(=O)c1cc(NC(=O)/C=C/c2ccc(O)c(O)c2)cc(NC(=O)/C=C/c2ccc(O)c(O)c2)c1`, in data set [1], the Activity is above 47.7 µM. For the same compound, the IC50 was 750 nM in data set [2] and 630 nM in data set [4]. For the same compound, the EC50 in data set [3] was above 48000 nM. In addition, the CC50 in data set [5] is above 47700 nM.
Consider `O=C(/C=C/c1ccc(O)c(O)c1)O[C@@H](C(=O)O)[C@@H](O)C(=O)O` [CAFTARIC ACID], for which the Activity in data set [1] was 49.6 µM. For the same compound, the IC50 in data set [2] was 19100 nM; in data set [4] it was 6080 nM. Further, in data set [3], the concentration giving a half-maximal response (EC50) is 80500 nM. The CC50 in data set [5] came out at 325000 nM.
In the same order, the values of `O=C(/C=C/c1ccc(O)c(O)c1)O[C@@H](C(=O)O)[C@@H](OC(=O)/C=C/c1ccc(O)c(O)c1)C(=O)O` [CICHORIC ACID] are 41 µM, 220 nM, 270 nM, 810 nM and 124000 nM.
For `O=C(O[C@@H](C(=O)O)[C@@H](OC(=O)c1cccn1Cc1ccc(F)cc1)C(=O)O)c1cccn1Cc1ccc(F)cc1`, in that order: 28.7 µM, 136000 nM, 74200 nM, above 90500 nM and 374000 nM.
For `O=C(/C=C/c1ccc(O)c(O)c1)O[C@@H](C(=O)O)[C@@H](OC(=O)c1cccn1Cc1ccc(F)cc1)C(=O)O`, in that order: 41.8 µM, 4050 nM, 1270 nM, 110000 nM and 399000 nM.
Take `O=C(/C=C/c1ccc(O)c(O)c1)Nc1ccc(C(=O)/C=C(\O)C(=O)O)cc1`: the Activity in data set [1] was determined as 26.1 µM. For the same compound, the IC50 in data set [2] came to 400 nM; in data set [4], 350 nM. In data set [3], the concentration for a half-maximal effect (EC50) was above 16900 nM. Also, the CC50 in data set [5] turned out to be 47200 nM.
